Data set [1] in a line: Metabolic stability in human liver microsomes. It is filed as ADME, Microsome. Particulars: read-out: Stability. On the technique in general: Microsomes from liver hold many membrane-bound enzymes, among them those of drug oxidation.
The nature of data set [2]: Metabolic stability in human liver microsomes assessed as phase II glucuronidation in the presence of uridine diphosphate glucuronic acid and absence of NADPH. It is filed as ADME, Microsome. Particulars: read-out: Stability. Put shortly: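 Human liver microsomes incubated with the cofactor UDPGA and without NADPH, to assess phase II glucuronidation.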
The nature of data set [3]: Half life in rat at 1 mg/kg, iv. It is filed as ADME, organism-based. More on the design: dose 1 mg/kg, route intravenous. Particulars: in vivo. The procedure, abridged: (§1)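 Intravenous pharmacokinetics in rats from a 1 mg/kg dose; blood sampled.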
The nature of data set [4]: Volume of distribution at steady state in rat at 1 mg/kg, iv. The data set is classed as ADME, organism-based. More on the design: dose 1 mg/kg, route intravenous. Particulars: in vivo, read-out: Vdss.
The species entered for the next data set is Rattus norvegicus. Kind of data set: Unbound clearance in rat. It is filed as ADME, organism-based. Particulars: in vivo.
Data set [5] can be described thus: Oral bioavailability in rat at 3 mg/kg. It is filed as ADME, organism-based. Particulars: in vivo. The procedure, abridged:
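Oral pharmacokinetics in rats from a 3 mg/kg dose.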

The nature of data set [6]: Clearance in rat at 1 mg/kg, iv. It is filed as ADME, organism-based. Further details: dose 1 mg/kg, route intravenous. Particulars: in vivo. Put shortly: as §1
Data set [7] in a line: Intrinsic clearance in rat liver microsomes. The note with it: read-out: CLH. It is filed as ADME, Microsome.
Data set [8] in a line: Solubility in simulated lung fluid. The data set is classed as physicochemical.
The nature of data set [9]: Oral bioavailability in rat at 0.5 mg/kg. It is filed as ADME, organism-based. The note with it: in vivo. Put shortly:
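Oral pharmacokinetics in rats from a 0.5 mg/kg dose; blood sampled.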

A further data set is filed under the species Canis familiaris. The data set is described as follows: Unbound clearance in dog. It is filed as ADME, organism-based, Canis lupus familiaris. The note with it: in vivo.
Data set [10] can be described thus: Clearance in dog at 0.5 mg/kg, iv. More on the design: dose 0.5 mg/kg, route intravenous. It is filed as ADME, organism-based, Canis lupus familiaris. Particulars: in vivo. The procedure, abridged: (§2)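 Intravenous pharmacokinetics in dogs from a 0.5 mg/kg dose; blood sampled.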
Data set [11] is described as follows: Lipophilicity, log D of the compound. The data set is classed as physicochemical. The note with it: octanol/water.
A short description of data set [12]: Aqueous solubility of the compound. It is filed as physicochemical.
Data set [13] deals with Liver microsomes. Kind of data set: Drug metabolism in rat liver microsomes. It is filed as ADME, Microsome.
For data set [14], the system named is Liver microsomes. The data set is described as follows: Drug metabolism in human liver microsomes. It is filed as ADME, Microsome.
Data set [15] can be described thus: Volume of distribution at steady state in dog at 0.5 mg/kg, iv. It is filed as ADME, organism-based, Canis lupus familiaris. Further details: dose 0.5 mg/kg, route intravenous. Particulars: in vivo, read-out: Vdss.
Data set [16] is described as follows: Dissociation constant, pKa of the compound. It is filed as physicochemical.
A short description of data set [17]: Half life in dog at 0.5 mg/kg, iv. Particulars: in vivo. More on the design: dose 0.5 mg/kg, route intravenous. It is filed as ADME, organism-based, Canis lupus familiaris. The procedure, abridged:
as §2

A short description of data set [18]: Drug metabolism in dog liver microsomes. The data set is classed as ADME, Canis lupus familiaris, Microsome.

Each structure is given as a SMILES string. In brackets after ≈: the same amount, converted by molar mass.

Regarding `CC(C)c1nnc2ccc(Sc3ccccc3CNC(=O)Nc3cc(C(C)(C)C)nn3-c3ccccc3)cn12`, the microsomal CLint in data set [1] is above 320 µL/min/mg.
With `CSC(C)(C)c1cc(NC(=O)NCc2ccccc2Sc2ccc3nnc(C(C)C)n3c2)n(-c2ccccc2)n1`, the microsomal CLint was 1.7 µL/min/mg in data set [2] and above 320 µL/min/mg in data set [1].
In the case of `CC(C)c1nnc2ccc(Sc3ccccc3CNC(=O)Nc3cc(C(C)(C)C)nn3-c3cccc(O)c3)cn12`, in data set [1], the microsomal CLint turned out to be 385 µL/min/mg.
Take `CC(C)c1nnc2ccc(Sc3ccccc3CNC(=O)Nc3cc(C(C)(C)C)nn3-c3ccc(O)cc3)cn12`: the microsomal CLint in data set [1] is 196 µL/min/mg.
As for `CSC(C)(C)c1cc(NC(=O)NCc2ccccc2Sc2ccc3nnc(C(C)C)n3c2)n(-c2cccc(O)c2)n1`, the figures for the microsomal CLint in [2], in [1] and in [7] were 2 µL/min/mg, above 440 µL/min/mg and 200 µL/min/mg, respectively. In data set [3], this molecule gave a half-life of 1 h. In addition, in data set [4], the Vd stood at 0.9 L/kg. In the data set listed under Rattus norvegicus, this molecule had a CL free above 9600 mL/min/kg. In data set [5], this molecule came in with a bioavailability below 5%. Moreover, in data set [6], the clearance was 77 mL/min/kg.
For `CC(C)c1nnc2ccc(Sc3ccccc3CNC(=O)Nc3cc(C(C)(C)C)nn3-c3ccc(O)c(Cl)c3)cn12`, the microsomal CLint in [2] was 155 µL/min/mg; in [1] it was above 287 µL/min/mg.
For the molecule `CC(C)c1nnc2ccc(Sc3ccccc3CNC(=O)Nc3cc(C(C)(C)C)nn3-c3ccc(Cl)c(O)c3)cn12`, the microsomal CLint in data set [2] is 66 µL/min/mg; in data set [1], 303 µL/min/mg.
As for `Cc1ccc(-n2nc(C(C)(C)C)cc2NC(=O)NCc2ccccc2Sc2ccc3nnc(-c4ccccc4O)n3c2)cc1`, the microsomal CLint in data set [1] was determined as 279 µL/min/mg.
With `Cc1cccc(-n2nc(C(C)(C)C)cc2NC(=O)NCc2ccccc2Sc2ccc3nnc(-c4cccc(Cl)c4O)n3c2)c1`, the microsomal CLint in data set [2] was determined as 41 µL/min/mg; in data set [1], 126 µL/min/mg.
For the molecule `CSCC(C)(C)c1cc(NC(=O)NCc2ccccc2Sc2ccc3nnc(-c4ccccc4O)n3c2)n(-c2ccccc2)n1`, the microsomal CLint was 27 µL/min/mg in [2] and above 440 µL/min/mg in data set [1].
On to `Cc1ccc(-n2nc(C(C)(C)C)cc2NC(=O)NCc2ccccc2Sc2ccc3nnc(-c4cc(O)ccc4Cl)n3c2)cc1`, for which the microsomal CLint was 43 µL/min/mg in data set [2] and above 440 µL/min/mg in data set [1].
For the molecule `Cc1ccc(-n2nc(C(C)(C)C)cc2NC(=O)NCc2ccccc2Sc2ccc3nnc(-c4ccc(O)cc4Cl)n3c2)cc1`, the microsomal CLint in [1] is 132 µL/min/mg.
In the case of `CSc1ccccc1-c1nnc2ccc(Sc3ccccc3CNC(=O)Nc3cc(C(C)(C)C)nn3-c3cccc(O)c3)cn12`, the figures for the microsomal CLint in data set [2] and in data set [1] were 11 µL/min/mg and 304 µL/min/mg, respectively.
Turning to `CC(C)(C)c1cc(NC(=O)NCc2ccccc2Sc2ccc3nnc(-c4ccccc4O)n3c2)n(-c2cccc(OCCO)c2)n1`, the microsomal CLint is 8 µL/min/mg in data set [2] and above 287 µL/min/mg in [1]. For the same molecule, the solubility in data set [8] is 1 µg/mL (≈ 1.54 µM).
For `CC(C)(C)c1cc(NC(=O)NCc2ccccc2Sc2ccc3nnc(-c4ccccc4OCCO)n3c2)n(-c2cccc(O)c2)n1`, in [1], the microsomal CLint was above 320 µL/min/mg.
Turning to `CC(C)(C)c1cc(NC(=O)NCc2ccccc2Sc2ccc3nnc(-c4cc(O)ccc4Cl)n3c2)n(-c2cccc(OCCO)c2)n1`, the microsomal CLint in [2] is 53 µL/min/mg; in data set [1] it was above 285 µL/min/mg.
`CSCC(C)(C)c1cc(NC(=O)NCc2ccccc2Sc2ccc3nnc(-c4cc(O)ccc4Cl)n3c2)n(-c2cccc(OCCO)c2)n1`: the results for the microsomal CLint in [2] and in data set [1] were 47 µL/min/mg and above 216 µL/min/mg, respectively.
As for `CC(C)(C)c1cc(NC(=O)NCc2ccccc2Sc2ccc3nnc(-c4ccccc4OCCO)n3c2)n(-c2ccc(O)c(Cl)c2)n1`, the results for the microsomal CLint in data set [2] and in data set [1] were 130 µL/min/mg and 202 µL/min/mg, respectively.
For `CC(C)(C)c1cc(NC(=O)NCc2ccccc2Sc2ccc3nnc(-c4ccccc4OCCO)n3c2)n(-c2ccc(Cl)c(O)c2)n1`, in that order: 70 µL/min/mg and 232 µL/min/mg.
With `CSCC(C)(C)c1cc(NC(=O)NCc2ccccc2Sc2ccc3nnc(-c4ccccc4OCCO)n3c2)n(-c2ccc(O)c(Cl)c2)n1`, the microsomal CLint in data set [2] was 310 µL/min/mg; in data set [1] it was above 440 µL/min/mg.
Consider `CC(C)(C)c1cc(NC(=O)NCc2ccccc2Sc2ccc3nnc(-c4ccccc4OCCO)n3c2)n(-c2ccc(O)c(F)c2)n1`, for which the microsomal CLint in data set [1] was above 440 µL/min/mg.
With `CC(C)(C)c1cc(NC(=O)NCc2ccccc2Sc2ccc3nnc(-c4ccccc4SCCO)n3c2)n(-c2cccc(O)c2)n1`, the microsomal CLint is 4 µL/min/mg in data set [2] and above 440 µL/min/mg in data set [1].
Regarding `CSCC(C)(C)c1cc(NC(=O)NCc2ccccc2Sc2ccc3nnc(-c4ccccc4SCCO)n3c2)n(-c2ccc(O)c(Cl)c2)n1`, the microsomal CLint in [2] is 264 µL/min/mg.
As for `C[C@@H]1C[C@H]2[C@@H]3C[C@H](F)C4=CC(=O)C=C[C@]4(C)[C@@]3(F)[C@@H](O)C[C@]2(C)[C@@]1(O)C(=O)SCF` [FLUTICASONE], in data set [8], the solubility was 0.5 µg/mL (≈ 1.12 µM).
The molecule `CC(C)(C)c1cc(NC(=O)NCc2ccccc2Sc2ccc3nnc(-c4ccccc4SCCO)n3c2)n(-c2ccc(O)c(Cl)c2)n1` [PF-03715455] gave a bioavailability in data set [9] below 5%. The microsomal CLint in data set [2] was 205 µL/min/mg; in [1] it was above 347 µL/min/mg. In addition, the half-life in data set [3] is 1 h; in [17] it was 0.5 h. Besides, the CL free in the data set listed under Canis familiaris stood at 15000 mL/min/kg; in the data set listed under Rattus norvegicus, 33000 mL/min/kg. Moreover, the clearance in data set [10] came out at 13.1 mL/min/kg; in data set [6], 33.8 mL/min/kg. The Vd in data set [4] is 0.19 L/kg; in data set [15] it was 0.06 L/kg. For the same molecule, the logD in data set [11] was above 4.1. Moreover, the solubility in data set [12] is below 100 µg/mL. Moreover, the Drug metabolism result (in the data set on Liver microsomes [13]; with Liver microsomes [14]; in data set [18]) was “Active” in each case. The molecule further showed a pKa in data set [16] of 7.45.

By half-life is commonly meant the time needed for the level to fall by half in the phase considered. A low value points to fast loss. The bioavailability is the share of a dose that reaches the circulation, judged against a reference dose that is usually intravenous. A lower bioavailability goes with little systemic uptake. The term clearance denotes the rate of elimination divided by the concentration. The solubility is the dissolved amount per volume that the medium holds. Read a high solubility as a readily soluble substance. One may read the logD as the decadic logarithm of the distribution of all forms, ionised or not, between an organic phase and buffer at a given pH. High values mean a more lipophilic compound, low ones a more hydrophilic compound. For orientation: pKa means the pH at which an ionisable group is half protonated.

(Values after ChEMBL document CHEMBL1938287, “Design and synthesis of inhaled p38 inhibitors for the treatment of chronic obstructive pulmonary disease” (J Med Chem, 2011).)
